The values that follow come from PubChem BioAssay.

Active and inactive are the calls of the source.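 Rule for the calls, unless noted: active = fluorescence slope after compound addition differing from the mean of all tested samples at 99.7% confidence, mostly higher but some lower; inactive = the rest.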

As a reminder, the inhibition is the change of the read-out against control, counted positive when it falls.

Assay [1] in a line: inhibitors of TNFa-induced NFkB p65 translocation, primary screen, imaging, HUVEC, MLSMR starter and 10KST1 sets (AID 438;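 active = inhibition above 20% together with a positive visual image hit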;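 note: compound added about 3h40 before a 20 min TNFalpha stimulation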;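 for inhibition: signal is the nuclear over cytoplasmic p65 intensity ratio per well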). The conditions noted are these: HUVEC TNFa-induced p65 nuclear translocation; cell count: measured here: nuclei count (cytotoxicity indicator), at 2.08 µM; inhibition: at 2 µM, stronger effect = higher value, 0% TNFa-plus-vehicle, 100% no-TNFa wells.
Assay [2] in a line: reduction of polyQ htt aggregates in cells – imaging, exon1htt(103Q)mCFP cells, high-content imaging, primary screen (AID 483;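 active = visual image review flags a hit and inhibition of aggregation exceeds 20%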;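 note: compound exposure lasted 3 days before fixation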;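 for nuclei count: percent of the per-plate median nuclei count of sample wells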). The following applies: exon1htt(103Q)mCFP cell line, aggregate imaging, at 2 µM; inhibition of aggregation: stronger effect = higher value; nuclei count: measured here: cell count, toxicity.
The nature of assay [3]: endothelial E-selectin expression blockers – imaging, HUVEC, immunofluorescence, MLSMR starter and 10KST1 sets, primary screen (AID 487;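 active = visually confirmed hit in the image check and inhibition above 20%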;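 for inhibition: signal is fraction of cell area covered by stained E-selectin grains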;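 for nuclei count: 100% = median nuclei count of all wells on the same plate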). The conditions noted are these: HUVEC TNFalpha-induced E-selectin immunofluorescence imaging, at 2 µM; inhibition: stronger effect = higher value; nuclei count: measured here: cell number, toxicity.
In assay [4] the target is Voltage-gated potassium channel subunit beta-2 (Rattus norvegicus) (UniProt P62483). As to the kind of experiment: inhibitors of rat Kvbeta2 reductase activity – biochemical, NADPH fluorescence, primary screen (AID 622;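 active = fluorescence slope higher than the sample average by over 3 SD, cut at about -0.22 in these data, passing the limit was not always enough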;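 note: slope of raw intensity against log time taken from 70 to 1610 s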). The following applies: recombinant KvBeta, 4-cyanobenzaldehyde reduction, at 10 µM, stronger effect = higher value.
Voltage-gated potassium channel subunit beta-2 (Rattus norvegicus), sequence (P62483 whole entry, looked up): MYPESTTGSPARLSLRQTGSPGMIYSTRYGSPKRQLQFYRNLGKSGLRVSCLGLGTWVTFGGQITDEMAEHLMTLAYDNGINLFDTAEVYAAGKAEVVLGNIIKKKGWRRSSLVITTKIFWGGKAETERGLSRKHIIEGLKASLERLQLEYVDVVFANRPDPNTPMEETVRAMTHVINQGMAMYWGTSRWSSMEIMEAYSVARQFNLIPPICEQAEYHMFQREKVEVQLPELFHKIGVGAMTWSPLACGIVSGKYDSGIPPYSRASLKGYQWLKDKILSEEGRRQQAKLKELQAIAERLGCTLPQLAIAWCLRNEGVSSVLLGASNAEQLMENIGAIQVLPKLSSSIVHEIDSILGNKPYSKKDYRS
Assay [5] has the same target. The experiment in a line: enhancers of rat Kvbeta2 NADPH turnover – biochemical, NADPH fluorescence, primary screen (AID 623;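 active = NADPH fluorescence slope more negative than the mean of all samples by about 3 SD, 99.7% confidence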;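 note: fluorescence intensity change per second fitted from 20 to 320 s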). The conditions noted are these: Recombinant KvBeta, NADPH fluorescence decrease slope, 10 min; at 10 µM; stronger effect = lower value.
Assay [6] deals with Muscarinic acetylcholine receptor M4 (Homo sapiens) (UniProt P08173). The experiment in a line: M4-linked GIRK flux change, two-sided – cell-based, HEK293 M4/GIRK, thallium flux, BTC-AM, M4 allosteric agonist project, primary screen (AID 625).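 Note: thallium influx through GIRK channels coupled to M4 in HEK293 cells with BTC-AM dye.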 The conditions noted are these: at 10 µM, actives lie on both sides. In outline:
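System: HEK293 cells with M4 receptor and GIRK channels | Incubation: Cells overnight at 37 °C, BTC-AM loading 1 h, reads 2 min total | Technique: Kinetic BTC-AM fluorescence sampled at 1 Hz, 10 s pre-addition baseline | Measure: Post-addition slope, 15–24 s, of baseline-normalized fluorescence | Control set: Carbachol positive, DMSO negative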

The nature of assay [7]: blockers of RIG-like receptor reporter activation – cell-based, Sendai virus stimulus, luciferase, 10K MLSCN set, TLR/RLR signaling modifier project, primary screen (AID 602276;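 active = inhibition at or above 50% at 10 µM; inactive = inhibition below 50%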;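 note: firefly luciferase from ISG56 promoter only with Renilla not read in this screen; 0% = Sendai virus plus DMSO and 100% = medium plus DMSO without virus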). The following applies: HEK293 RL24 IRF3 luciferase reporter, at 10 µM, stronger effect = higher value.
Assay [8] can be described thus: TLR3 IRF3 reporter activation blockers – cell-based, poly I:C stimulus, luciferase, 10K MLSCN set, primary screen (AID 602277;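 active = inhibition of the reporter signal at or above 50%; inactive = inhibition below 50%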). The conditions noted are these: HEK293-TLR3 RL24 IRF3 luciferase reporter, at 10 µM, stronger effect = higher value.

Muscarinic acetylcholine receptor M4 (Homo sapiens), sequence (P08173 whole entry, looked up): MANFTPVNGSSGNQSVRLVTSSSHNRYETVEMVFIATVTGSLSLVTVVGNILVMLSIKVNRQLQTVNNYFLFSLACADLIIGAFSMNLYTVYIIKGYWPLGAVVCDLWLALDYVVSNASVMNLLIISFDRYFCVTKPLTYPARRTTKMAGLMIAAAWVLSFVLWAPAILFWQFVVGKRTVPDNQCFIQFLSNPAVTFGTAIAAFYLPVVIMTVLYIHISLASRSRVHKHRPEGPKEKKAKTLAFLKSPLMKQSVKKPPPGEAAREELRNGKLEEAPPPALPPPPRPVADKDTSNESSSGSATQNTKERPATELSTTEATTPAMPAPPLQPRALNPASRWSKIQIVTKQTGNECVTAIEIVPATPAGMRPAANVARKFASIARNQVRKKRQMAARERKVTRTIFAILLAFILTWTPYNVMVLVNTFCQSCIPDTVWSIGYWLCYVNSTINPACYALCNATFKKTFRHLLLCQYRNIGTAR

Regarding `CCc1ccccc1N=C1SCC(=O)N1C`, the cell count in assay [1] came to 368. Besides, the inhibition in assay [1] is -8.5% (inactive); in assay [3] it was -50.2% (inactive); in assay [7], 6.15% (inactive); in assay [8], 13.2% (inactive). Moreover, the inhibition of aggregation in assay [2] is 19.1% (inactive). The values for the nuclei count in assay [2] and in assay [3] were 69.3% and 111%, respectively. The fluorescence slope in assay [4] is -0.412 (inactive); in assay [6], 0.00583 (inactive). Moreover, in assay [5], the NADPH fluorescence slope is 7.8e-05 (inactive).

Regarding `COCCCNC(=O)c1ccc2c(c1)OCO2`, the cell count in assay [1] is 391. Besides, the inhibition in assay [1] is 1.4% (inactive); in assay [3], -36.4% (inactive); in assay [7], -10.8% (inactive); in assay [8], -37.6% (inactive). Besides, the inhibition of aggregation in assay [2] is 0.6% (inactive). The results for the nuclei count in assay [2] and in assay [3] were 107% and 108%, respectively. Also, the fluorescence slope is -0.567 (inactive) in assay [4] and 0.00354 (inactive) in assay [6]. Further, in assay [5], the NADPH fluorescence slope was -9.1e-05 (inactive).

As for `C[N+]1=C2CCCCCN2C(O)(c2ccccc2)C1` (centres undefined), the cell count in assay [1] was determined as 546. Further, the inhibition in assay [1] was -3% (inactive); in assay [3], -1.4% (inactive); in assay [7] it was 12.5% (inactive); in assay [8], 17.2% (inactive). For the same compound, in assay [2], the inhibition of aggregation was 6.3% (inactive). Besides, the nuclei count in assay [2] is 110%; in assay [3], 130%. Further, the fluorescence slope is -0.56 (inactive) in assay [4] and 0.00533 (inactive) in assay [6]. Moreover, in assay [5], the NADPH fluorescence slope was -3.1e-05 (inactive).

With `Nc1cc(C(=O)O)ccc1Nc1ccccc1`, the cell count in assay [1] is 423. For the same compound, the inhibition in assay [1] was -9.8% (inactive); in assay [3], 15.1% (inactive); in assay [7] it was -4.17% (inactive); in assay [8], -19% (inactive). For the same compound, the inhibition of aggregation in assay [2] is 20.7% (inactive). The nuclei count in assay [2] was determined as 86.5%; in assay [3], 101%. The fluorescence slope in assay [4] is -0.557 (inactive); in assay [6], 0.0056 (inactive). Besides, the NADPH fluorescence slope in assay [5] was -4.4e-06 (inactive).

As for `CCCNS(=O)(=O)c1ccc(OCC(=O)Nc2ccccc2F)cc1`, the cell count in assay [1] worked out at 408. Besides, the inhibition in assay [1] is 8.2% (inactive); in assay [3], -57.2% (inactive); in assay [7], 19.7% (inactive); in assay [8] it was 15.2% (inactive). For the same compound, the inhibition of aggregation in assay [2] is -23% (inactive). In addition, the nuclei count in assay [2] is 99.5%; in assay [3], 100%. Further, the fluorescence slope was -0.557 (inactive) in assay [4] and 0.00506 (inactive) in assay [6]. Further, the NADPH fluorescence slope in assay [5] is -2.6e-05 (inactive).

`CCn1c2ccccc2c2cc(NC(=O)CSc3nnc(C4CC4)n3Cc3ccco3)ccc21`: in assay [1], the cell count worked out at 488. For the same compound, the inhibition in assay [1] was 6.3% (inactive); in assay [3] it was 36.4% (inactive); in assay [7], 12.7% (inactive); in assay [8], 17.6% (inactive). Also, in assay [2], the inhibition of aggregation was 2.5% (inactive). In addition, the nuclei count in assay [2] and in assay [3] was 94.6% throughout. For the same compound, the fluorescence slope in assay [4] is -0.461 (inactive); in assay [6], 0.00526 (inactive). The NADPH fluorescence slope in assay [5] was 2.1e-05 (inactive).

`CCOC(=O)N1CCN(CC(=O)Nc2c(C(=O)OC)[nH]c3cccc(Cl)c23)CC1`: in assay [1], the cell count was 556. For the same compound, the inhibition was -15.5% (inactive) in assay [1], -23.3% (inactive) in assay [3], 20% (inactive) in assay [7] and -2.65% (inactive) in assay [8]. For the same compound, in assay [2], the inhibition of aggregation was -5.4% (inactive). In addition, the nuclei count in assay [2] is 96.1%; in assay [3] it was 94%. The figures for the fluorescence slope in assay [4] and in assay [6] were -0.214 (inactive) and 0.00534 (inactive), respectively. The NADPH fluorescence slope in assay [5] was -2.3e-05 (inactive).

For the compound `Clc1cccc(-c2nn3c(Cn4cnc5ccccc54)nnc3s2)c1`, in assay [1], the cell count was 581. Also, the inhibition was 4.7% (inactive) in assay [1], -92.1% (inactive) in assay [3], 18.7% (inactive) in assay [7] and 21.6% (inactive) in assay [8]. Moreover, the inhibition of aggregation in assay [2] is -6.1% (inactive). Moreover, the nuclei count in assay [2] came to 113%; in assay [3], 130%. Moreover, the fluorescence slope was -0.432 (inactive) in assay [4] and 0.00396 (inactive) in assay [6]. Also, the NADPH fluorescence slope in assay [5] was -0.000274 (inactive).

Consider `Cc1ccc(S(=O)(=O)c2nc(-c3ccco3)oc2SCC(=O)NCC2CCCO2)cc1` (centres undefined), for which the cell count in assay [1] was found to be 822. The inhibition in assay [1] is -8% (inactive); in assay [3], -16.1% (inactive); in assay [7], 15.8% (inactive); in assay [8], 18.5% (inactive). Moreover, the inhibition of aggregation in assay [2] is 4% (inactive). Also, the nuclei count in assay [2] amounted to 104%; in assay [3], 109%. The fluorescence slope in assay [4] was -0.458 (inactive); in assay [6], 0.00374 (inactive). Moreover, the NADPH fluorescence slope in assay [5] was -4.2e-05 (inactive).

Regarding `O=C(CCCn1c(=S)[nH]c2ccccc2c1=O)N1CCCCC1`, the cell count in assay [1] amounted to 452. The inhibition in assay [1] is -6.2% (inactive); in assay [3], 1.4% (inactive); in assay [7] it was -0.408% (inactive); in assay [8], 6.14% (inactive). The inhibition of aggregation in assay [2] was 6.5% (inactive). The nuclei count in assay [2] was 123%; in assay [3] it was 106%. Also, the fluorescence slope was -0.451 (inactive) in assay [4] and 0.00588 (inactive) in assay [6]. Moreover, the NADPH fluorescence slope in assay [5] is 2.5e-05 (inactive).

With `CC(=O)N1C(=O)c2cccc3cccc(c23)C(=O)N1C(C)=O`, the cell count in assay [1] was found to be 776. In addition, the inhibition in assay [1] was 4.6% (inactive); in assay [3], -62.5% (inactive); in assay [7], 18.6% (inactive); in assay [8], 15.3% (inactive). Besides, the inhibition of aggregation in assay [2] was -3.8% (inactive). Also, the nuclei count is 93.6% in assay [2] and 120% in assay [3]. Moreover, the fluorescence slope in assay [4] is -0.444 (inactive); in assay [6] it was 0.00473 (inactive). Also, the NADPH fluorescence slope in assay [5] is -2.9e-05 (inactive).

As for `CCOC(=O)C1CCCN(C(=O)CNS(=O)(=O)c2ccc(Br)s2)C1` (centres undefined), the cell count in assay [1] amounted to 232. For the same compound, the inhibition in assay [1] was 3.3% (inactive); in assay [3], -33.6% (inactive); in assay [7] it was 11.6% (inactive); in assay [8], 8.54% (inactive). Moreover, the inhibition of aggregation in assay [2] is -8.6% (inactive). The nuclei count in assay [2] is 108%; in assay [3], 113%. Moreover, the fluorescence slope was -0.437 (inactive) in assay [4] and 0.00599 (inactive) in assay [6]. Moreover, the NADPH fluorescence slope in assay [5] is -5.6e-05 (inactive).

For the compound `O=C(Cc1cccs1)Nc1ccccc1C(=O)O`, the cell count in assay [1] came to 365. Also, the inhibition is 2.6% (inactive) in assay [1], -7.6% (inactive) in assay [3], -8.52% (inactive) in assay [7] and -27.9% (inactive) in assay [8]. For the same compound, in assay [2], the inhibition of aggregation was 13.3% (inactive). The nuclei count in assay [2] came out at 99.5%; in assay [3], 113%. The fluorescence slope in assay [4] is -0.524 (inactive); in assay [6], 0.00502 (inactive). Further, the NADPH fluorescence slope in assay [5] is -3.3e-05 (inactive).

On to `NC(=O)C1(N2CCCCC2)CCN(C2CC(=O)N(Cc3cccs3)C2=O)CC1` (centres undefined), for which the cell count in assay [1] came out at 378. For the same compound, the inhibition was -2.6% (inactive) in assay [1], -117% (inactive) in assay [3], 10.3% (inactive) in assay [7] and 20.4% (inactive) in assay [8]. In assay [2], the inhibition of aggregation is 5.2% (inactive). In addition, the nuclei count in assay [2] amounted to 82.9%; in assay [3] it was 84.9%. Also, the fluorescence slope in assay [4] was -0.458 (inactive); in assay [6] it was 0.00707 (inactive). The NADPH fluorescence slope in assay [5] was -3.2e-05 (inactive).
